Compound activity (PubChem BioAssay)
PGC1a acetyl up: compounds raising PGC1a acetylation signal, primary screen, PGC1a modulator project, cell-based, U2OS, AlphaScreen, signal-increasing mode; AID 651723, 2012; hit rate 0.21% among 350,000; overnight; activation, % at 15.6 µM;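 active = every replicate reaching activation of at least 50%, whatever the mean replicate activation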;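 also: hits raise the AlphaScreen acetylation signal above neutral controls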
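Test system: U2OS cells expressing flag-PGC1a plus GCN5; Amount: 7000 U2OS cells per well; Compound: single test concentration per compound; Incubation: compound overnight at 37 °C, each detection step 1 h RT; Signal: AlphaScreen lysate read.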
The depositor's hits bear a star. Shown is part of a subset that was picked to be rich in hits.

SMILES	PGC1a acetyl up
Cn1nnnc1Sc1ncnc2scc(-c3ccc[nH]3)c12	91*
CCOC(=O)C1=C[C@@H](C(C)(C)C)N(S(=O)(=O)c2ccc(C)cc2)[C@H]1c1cccc2ccccc12	100*
Cc1cc(C)nc(SCC(=O)OCN2C(=O)c3ccccc3C2=O)n1	67*
CCn1cc([N+](=O)[O-])c(C(=O)NCc2ccc3c(c2)OCO3)n1	-42
CC/C(=C(\c1ccc(O)cc1)c1ccc(OCCN(C)C)cc1)c1ccccc1	63*
O=c1[nH]cnc2c1ccn2C1OC(CO)C(O)C1O (stereo not drawn)	138*
COc1cc(-c2cnc3c(NC=O)cc(-c4ccccc4)cn23)cc(OC)c1OC	105*
Nc1nccc(-c2ccc(-n3cnc4ccccc43)cc2)n1	-44
O=C(O)c1ccc(N/N=C/C(Br)=C/c2ccccc2)cc1	54*
O=C1c2ccccc2C(=O)N1c1ccc(Cc2ccncc2)cc1	-56
CS(=O)c1nc(-c2ccc(Br)cc2)cc(-c2ccccc2)c1C#N (stereo not drawn)	-91
C=C1C(=O)O[C@@H]2[C@H]1[C@@H](OC(=O)/C(C)=C/C)C/C(C)=C\C(=O)/C=C(\C)[C@@H]2O	198*
CC(=O)N(C)C[C@H]1Oc2ncc(C#CCc3ccccc3)cc2C(=O)N([C@@H](C)CO)C[C@H]1C	-52
Cn1ccc2cc(OCc3ccccc3)ccc21	54*
COC(=O)[C@]1(Cc2ccccc2)N=C(c2ccc(OCCCO)cc2)O[C@@H]1c1ccccc1CN=[N+]=[N-]	101*
COc1ccc(-c2ccc(C3[C@@H]4CN(Cc5cc(OC)cc(OC)c5)C[C@H]3N4)cc2)cc1 (stereo partly drawn)	121*
COc1cccc(N2C(=O)CC(N3CCC(c4nc5ccccc5[nH]4)CC3)C2=O)c1 (stereo not drawn)	58*
Cc1cc(C)cc(N(CC(=O)NC2CC3CCC2C3)S(C)(=O)=O)c1 (stereo not drawn)	83*
C[C@@H]1CN([C@@H](C)CO)C(=O)c2cc(-c3cccc(C#N)c3)cnc2O[C@H]1CN(C)C(=O)c1ccccn1	-57
CC(=O)Cc1nsc(NC(=O)c2cccc(F)c2)n1	-44
Cc1ccc(-c2ccc(/C=N/NC(=O)Cc3nnc(N)s3)o2)cc1Cl	-43
O=C(CCl)Nc1ccc(N=Nc2ccccc2)cc1	101*
CCCC1S/C(=N/N=C/c2ccc(C)cc2)N(Cc2ccc(OC)cc2)C1=O (stereo not drawn)	-40
CCCC(=O)Nc1ccc(C(=O)N/N=C/c2cccnc2)cc1	69*
CC(=O)c1cccc(NC(=O)Nc2cccnc2)c1	-50
SMILES	PGC1a acetyl up
Cc1ccc(S(=O)(=O)/N=C2/C=C(Sc3ncn[nH]3)C(=O)c3ccccc32)cc1	-77
Cc1cc(S(=O)(=O)NC(C)C)ccc1OCC(=O)Nc1ccc2c(c1)OCCO2	-110
N#Cc1cc(Oc2cccc3cccnc23)c(-n2nnc3ccccc32)cc1C#N	139*
CN(C)S(=O)(=O)N1CCC(Cc2ccccc2)CC1	62*
CCCCN(C(=O)CCC(=O)Nc1cc(C)on1)C(C(=O)NC1CCCC1)c1ccc(OC)cc1 (stereo not drawn)	-46
N#C/C(=C(/O)c1ccco1)c1nc2ccccc2[nH]1	61*
O=C(Cn1cnc2c(nnn2Cc2ccc(Cl)cc2)c1=O)c1ccccc1	-50
CCC(C)(C)n1nnnc1C(c1cccnc1)N1CCCC(C)C1 (stereo not drawn)	-43
COCCSc1ccccc1C(=O)Nc1cc(C)on1	-51
C[C@H](CO)N1C[C@H](C)[C@@H](CN(C)C(=O)CCN2CCCCC2)Oc2ncc(C#Cc3ccccn3)cc2C1=O	-48
Cc1cccc(S(=O)(=O)N2C[C@@H]3N[C@H](C2)C3c2ccc(-c3ccccc3C)cc2)c1 (stereo partly drawn)	166*
C=CC[C@@H](CC(=O)N[C@@H](CO)Cc1ccccc1)C(=O)N[C@@H](COC(=O)[C@@H](CC=C)CC(=O)OC(C)(C)C)Cc1c[nH]c2ccccc12	155*
Cc1cc(F)cc(-c2cc(C(=O)NCc3ccccc3)[nH]n2)c1	-41
Cc1nc(N(CCO)C2CCCCC2)c2nnn(Cc3ccccc3)c2n1	-40
COc1cc(CCC(=O)Nc2cc(C)cc(C)c2)cc(OC)c1OC	-45
O=C(c1ccc(NC(=O)C2(c3ccccc3)CCOCC2)cc1)N1CCOCC1	-41
O=C1CC2CS(=O)(=O)CC2N1c1ccc(Cl)cc1Cl (stereo not drawn)	-56
C[C@@H]1CN([C@H](C)CO)C(=O)c2cc(-c3ccccc3)cnc2O[C@@H]1CN(C)C(=O)Cc1ccccc1	-42
C[C@H](CO)N1C[C@H](C)[C@@H](CN(C)CC2CC2)Oc2cc(-c3cccnc3)ccc2S1(=O)=O	-45
CO[C@H]1CN(C)C(=O)c2ccc(NS(=O)(=O)c3ccccc3)cc2OC[C@@H](C)N(C(=O)NC(C)C)C[C@@H]1C	-52
O=C1CCN(S(=O)(=O)c2ccc(Cl)cc2)N1	63*
CC(=NNC(=S)N1CCC1)c1ccccn1	190*
CCOc1cc(C)c(S(=O)(=O)N2CCCC2)cc1C	61*
Cc1ccc(-c2[nH]ncc2/C=C(\C#N)C(=O)NC2CCCCC2)cc1	-41
CC(N=C1NS(=O)(=O)c2ccccc21)C(=O)NCCCc1ccccc1 (stereo not drawn)	-47
SMILES	PGC1a acetyl up
OC[C@@H]1CN(Cc2ccccc2)C[C@H](n2cnc3c(NCc4ccc(F)cc4)ncnc32)O1	-44
Cc1ccc(-n2nc3ccc(N)cc3n2)cc1	-52
C[C@H](CO)N1C[C@H](C)[C@@H](CN(C)C(=O)Nc2ccc(-c3cccs3)cc2)OCc2cnnn2CCCC1=O	-46
O=C(COC(=O)C1CC2CCCC(C1)C2=O)Nc1ccc(F)c(Cl)c1 (stereo not drawn)	-48
Cn1c(SCc2ccon2)nc2ccccc2c1=O	-49
O=C(CSc1c(Cl)cccc1Cl)NC1CCCc2ccccc21 (stereo not drawn)	-43
Cc1cccc(NC(=O)c2ccc([N+](=O)[O-])o2)n1	66*
N/C(=N\OC(=O)CCCOc1ccccc1)c1ccc([N+](=O)[O-])cc1	-90
COc1ccc(C(=O)Nc2cc(Cl)ccc2-n2cncn2)c(OC)c1OC	-47
Cc1ccc(S(=O)(=O)/N=C2\C=C(Nc3ccc(O)cc3)C(=O)c3ccccc32)cc1	-86
O=C(COn1nnc2ccc(Cl)cc21)NC12CC3CC(CC(C3)C1)C2	-85
C[C@H]1CCCCO[C@@H](CN(C)C(=O)c2ccccc2)[C@@H](C)CN([C@@H](C)CO)C(=O)c2cc(NC(=O)Nc3ccc(F)cc3)ccc2O1	-43
COc1cc(CN2[C@@H]3CNC[C@H]2C3c2ccc(-c3ccccc3)cc2)cc(OC)c1 (stereo partly drawn)	52*
CN(Cc1ccccc1)S(=O)(=O)c1ccc(S(=O)(=O)N(Cc2ccc(F)cc2)C2CCCC2)cc1	-44
CC(C)(C)NC(=O)C(=O)NNC(=O)c1cccc([N+](=O)[O-])c1	-57
O=C(N/N=C/c1ccccc1C(=O)O)c1cccc(S(=O)(=O)Nc2cc(Cl)ccc2Cl)c1	-47
C[C@H]1CN([C@@H](C)CO)C(=O)CCCn2nncc2CO[C@@H]1CN(C)C(=O)Nc1ccc2c(c1)OCO2	-49
CCOC(=O)c1oc2ccc(S(=O)(=O)N3CCC(C)CC3)cc2c1C	-43
COC1=CC(=O)c2c(ccc3ncnc(N)c23)C1=O	-66
O=C(C[C@H]1C=C[C@H](NC(=O)Nc2ccc(C(F)(F)F)cc2)[C@@H](CO)O1)NCc1ccccn1	-43
CCOc1ccc(C(C)=O)cc1CSC(=N)N	-40
